Published values gathered from unrelated publications.
Compare with care: the assays were run in different laboratories. pIC50: −log10 of the molar value.
Cell line: MDA-MB-435
Observed: cell growth or viability

| Structure (SMILES) | technique | concentration | time | endpoint | result |
| --- | --- | --- | --- | --- | --- |
| COc1ccccc1/C=C/C(=O)c1ccc(OC)c(S(N)(=O)=O)c1 | SRB | 10 µM | – | inhibition | 73% |
| COc1cccc(Oc2ccccc2NC(=O)CNC(=O)c2cccc3ccccc23)c1 | SRB | – | 48 h | GI50 | 0.0708 µM |
| O=C1NCCc2[nH]c(-c3ccncc3)cc21 | – | – | – | pIC50 | < 5.00 |
| COc1cc(Nc2nccc(-c3cnn4nc(OC)ccc34)n2)cc(C(F)(F)F)c1 | ATP luminescence | – | – | pIC50 | 6.89 |
| CCOC(=O)c1[nH]c(Br)c(-c2ccc(OC)cc2)c1Br | SRB | – | – | pIC50 | 6.07 |
| COc1ccc(C(=O)/C=C/c2c(F)cccc2Cl)cc1S(N)(=O)=O | SRB | 10 µM | – | inhibition | 93% |
| COc1ccc(-c2ccc(-c3ccc(C(=N)N)nc3)s2)cc1 | SRB | – | – | GI50 | 1.73 µM |
| CCOC(=O)c1[nH]c(Br)c(-c2ccc(Cl)c(Cl)c2)c1Br | SRB | – | – | pIC50 | 6.09 |
| COc1ccc(N(C)c2ncnc3c2CCC3)cc1 | SRB | – | – | pIC50 | 7.30 |
| CCOC(=O)c1[nH]c(Br)c(-c2ccc3c(c2)OCO3)c1Br | SRB | – | – | pIC50 | 5.74 |
| COc1ccc(C(=O)/C=C/c2cccc(Cl)c2)cc1S(N)(=O)=O | SRB | 10 µM | – | inhibition | 86% |
| COc1ccc(-c2ccc(-c3ccc(C(=N)N)nc3)s2)cc1Cl | SRB | – | – | GI50 | 1.73 µM |
| COc1ccc(C(=O)/C=C/c2ccc3ccccc3c2)cc1S(N)(=O)=O | SRB | 10 µM | – | inhibition | 98% |
| CCOC(=O)c1[nH]c(Br)c(-c2ccc(OC)c(F)c2)c1Br | SRB | – | – | pIC50 | 6.27 |
